Assay outcomes (PubChem BioAssay)
An excerpt weighted towards active compounds, which were near 1.2% of everything screened.
LANA-H2A inh = blocks KSHV LANA binding to histone H2A/H2B. inhibition, % (test concentration not listed). cell-free LANA-H2A/H2B peptide, fluorescence polarization. AID 2629. 0.6% of 320,000 active. Q9QR71; in the data active = inhibition mostly above about 10%, no sharp cut-off; inactive = mostly below about 6.7%
procasp3 activ = activates human procaspase-3. recombinant procaspase-3 D3A, Ac-DEVD-pNA absorbance 405 nm. AID 463141. activation, % at 8.5 µM. P42574. 0.11% of 330,000 active;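 active = activation above the mean of all tested compounds plus 3 SD, cut at about 21% in these data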
Target sequence (P42574 whole entry D9A/D28A/D175A): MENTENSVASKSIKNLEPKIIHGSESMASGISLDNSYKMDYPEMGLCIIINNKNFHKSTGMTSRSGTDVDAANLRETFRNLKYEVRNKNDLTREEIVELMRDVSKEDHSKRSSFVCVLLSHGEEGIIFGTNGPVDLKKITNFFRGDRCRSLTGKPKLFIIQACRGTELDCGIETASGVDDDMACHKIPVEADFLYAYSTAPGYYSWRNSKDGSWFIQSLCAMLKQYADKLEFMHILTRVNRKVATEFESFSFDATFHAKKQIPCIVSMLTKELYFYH
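Assay system – Procaspase-3 D3A mutant, all three cleavage aspartates alanine · Controls – DMSO-only low control, 5 µM PC-3 D3A high control · Schedule – 1 h compound preincubation, 2 h substrate hydrolysis at 25 °C · Signal – 405 nm absorbance of p-nitroaniline, reads at 0 and 120 min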
ASAP1 inh = blocks human ASAP1-stimulated Arf1 GTP hydrolysis. GDP FP detection. inhibition, % at 16.5 µM. 0.19% of 360,000 active. AID 624377; in the data active = inhibition above about 25%
ARFGAP1 inh = rat ARFGAP1 inhibition; Q62848; Arfgap1-stimulated ARF1 GTP hydrolysis, GDP FP detection; inhibition, % at 16.5 µM; 0.26% of 360,000 active;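 active = inhibition above a per-plate limit, mean inhibition of low control wells plus 3 SD, cut at about 25% in these data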
Target sequence (Q62848 1-136 limits assumed): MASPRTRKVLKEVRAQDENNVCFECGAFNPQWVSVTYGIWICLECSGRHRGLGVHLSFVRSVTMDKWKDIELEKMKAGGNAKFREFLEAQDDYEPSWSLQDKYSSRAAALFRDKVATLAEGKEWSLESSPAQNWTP
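Assay system: Rat Arfgap1 GAP domain (His6, aa 1-136), purified enzyme | Buffer or medium: HEPES 25 mM pH 7.5, NaCl 150 mM, MgCl2, DTT | Schedule: GTP hydrolysis reaction 2 h at 25 °C | Signal: FP of antibody-bound GDP Alexa 633 tracer, ex 620/em 688 nm | Measure: Percent inhibition of Arfgap1-stimulated GTP hydrolysis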
proCasp7 act = activates human procaspase-7, counter-screen for procaspase-3 activators; P55210; recombinant procaspase-7, Ac-DEVD-pNA absorbance 405 nm; D23A/D198A/D206A triple mutant, cannot self-cleave; scale: DMSO 0, 5 µM enzyme 100; activation, % at 8.5 µM; 0.093% of 330,000 active;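 active = percent activation above the screen-wide mean plus 3 SD, cut at about 25% in these data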
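System: Procaspase-7 triple mutant (PC-7 D3A); measure: % activation from two-timepoint absorbance difference, scaled to controls; times: 1 h compound preincubation, 2 h substrate cleavage, 25 °C; also added: Ac-DEVD-pNA substrate, 400 µM as added; measured by: Epi-absorbance of released pNA at 405 nm, two timepoints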
Yeast superoxide = lowers age-related superoxide in aged yeast cells. S. cerevisiae aged cells, superoxide DHE fluorescence; active compounds read low. superoxide response (% of plate mean), % at 10 µM. 0.18% of 330,000 active. AID 2690;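 active = superoxide response under a set limit, about three screen SD below normal, cut at about 65% in these data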;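 also: yeast aged for seven days with compound at 30 °C before DHE staining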
Superoxide pick = confirmation of caloric restriction mimetics inhibiting yeast age-related superoxide; S. cerevisiae aging, superoxide DHE fluorescence; active compounds read low; shares compounds with Yeast superoxide; superoxide response (% of plate), % at 10 µM; 1% of 850 active;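 active = superoxide signal below 65% of the plate average of sample wells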;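 also: cells aged with compound for 7 days at 30 degrees C before staining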
DHE fluor count = DHE fluorescence interference, counter-screen artifact. shares compounds with Yeast superoxide. S. cerevisiae BY4741, flow cytometry; active compounds read low. fluorescence response, % at 10 µM. 850 tested, under 10 active. AID 435000;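 active = fluorescence response below 15%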;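 also: lower means stronger quenching of DHE signal or ROS scavenging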
Hits are given with their value; – = inactive; · = no result given.

SMILES | LANA-H2A inh | procasp3 activ | ASAP1 inh | ARFGAP1 inh | proCasp7 act | Yeast superoxide | Superoxide pick | DHE fluor count
Cn1c(=O)c2[nH]c(-c3cccnc3)nc2n(C)c1=O | – | – | – | – | – | 58 | – | –
CCOc1ccc(S(=O)(=O)N(C)c2ccc(OCC(=O)Nc3ccc4[nH]c(=O)[nH]c4c3)cc2)cc1 | – | – | – | – | – | – | · | ·
CSc1ccc(C2C(C#N)=C(N)Oc3cc4c(cc32)OCO4)cc1 (stereo not drawn) | – | – | – | – | – | – | · | ·
O=C(CN1CCN(C(=O)c2c(F)cccc2F)CC1)Nc1ccccc1C(F)(F)F | – | – | – | – | – | 52 | – | –
Nc1cc2c3c(cccc3c1)C(=O)N(CCN1CCCC1)C2=O | – | – | – | – | – | 48 | – | –
CNC(=O)COc1ccc(Nc2nnc(-c3ccc(C)c(S(N)(=O)=O)c3)c3ccccc23)cc1 | – | – | – | – | – | 42 | – | –
COc1ccc(OCc2nnc(SCC(=O)NC3CC4CCC3C4)o2)cc1 (stereo not drawn) | – | – | – | – | – | – | · | ·
O=C(O)c1ccc(Nc2nc(-c3ccccc3)cs2)cc1 | – | – | – | – | – | – | · | ·
Cc1ccc(S(=O)(=O)Nc2c(C)cc(C)nc2Cl)cc1 | – | – | – | – | – | 50 | – | –
Fc1cccc2sc(Nc3nc4ccccc4s3)nc12 | – | – | – | – | – | 65 | – | –
O=C1COc2ccc(C(=O)NCc3ccc4c(c3)OCO4)cc2N1 | – | – | – | – | – | 64 | – | –
CC(=O)c1c(-c2ccccc2)c2cc([N+](=O)[O-])ccc2[nH]c1=O | – | – | – | – | – | 59 | – | –
Cc1cc(C)n2nc(-c3ccc(Cl)cc3)cc2n1 | – | – | – | – | – | – | – | –
Nc1ccccc1N1CCN(C(=O)c2ccccc2)CC1 | – | – | – | – | – | – | – | –
CC(=O)c1ccc2noc(-c3ccc(Cl)cc3)c2c1 | – | – | – | – | – | – | · | ·
O=c1cc2c(nn1Cc1ccc(F)cc1)-c1ccccc1CC2 | – | – | – | – | – | 59 | – | –
CCOc1ccc(C(C)NC(=O)C2CCC2)cc1 (stereo not drawn) | – | – | – | – | – | – | · | ·
CC1C(=O)NN=C1C(=O)N/N=C\c1ccc(O)cc1O (stereo not drawn) | – | – | – | – | – | 60 | – | –
Cc1ccc(SCC(=O)OCC(=O)NCc2cccs2)cc1 | – | – | – | – | – | – | · | ·
C=CCN(CC=C)CC(=O)Nc1cccc(Oc2cnccn2)c1 | – | – | – | – | – | – | · | ·
CCOC(=O)C1=C(CCc2ccccc2)NC(=O)NC1c1cccc([N+](=O)[O-])c1 (stereo not drawn) | – | – | – | – | – | – | · | ·
COc1ccc2nc(Nc3nc(C)c(CCC(C)C)c(=O)[nH]3)nc(C)c2c1 | – | – | – | – | – | 65 | – | –
CNc1cnn(-c2ccccc2)c(=O)c1Cl | – | – | – | – | – | – | · | ·
COC(=O)c1ccc(C(=O)Nc2ccc3c(c2)C(=O)NC3=O)cc1 | – | – | – | – | – | – | · | ·
CCC1(c2ccc(F)cc2)NC(=O)N(CC(=O)Nc2cccnc2Cl)C1=O (stereo not drawn) | – | – | – | – | – | 64 | – | –
SMILES | LANA-H2A inh | procasp3 activ | ASAP1 inh | ARFGAP1 inh | proCasp7 act | Yeast superoxide | Superoxide pick | DHE fluor count
Cc1cc(C)n2nc(-c3ccc(Br)cc3)cc2n1 | – | – | – | – | – | – | – | –
O=C1C=C(C#Cc2ccccc2)C[C@@H](c2ccc(F)cc2)C1 | · | · | – | – | · | · | · | ·
Cc1nn(CC(=O)Nc2ccc(S(N)(=O)=O)cc2)c(=O)c2ccccc12 | – | – | – | – | – | – | · | ·
O=C(CSc1ccc(-c2cccnc2)nn1)Nc1ccccc1C(F)(F)F | – | – | – | – | – | – | – | –
COCCCN1C(=O)N(c2ccccc2)C(=O)C1CC(=O)Nc1ccc(F)cc1 (stereo not drawn) | – | – | – | – | – | 62 | – | –
CCN1CCN(Cc2ccc(NC(=O)c3ccc(C)c(NC(=O)C(=O)c4c[nH]c5ccccc45)c3)cc2C(F)(F)F)CC1 | – | – | – | – | – | – | · | ·
Cc1ccc(C)n1-c1ccc(C#N)cn1 | · | – | – | – | – | – | · | ·
O=C(CSc1ccc(-c2ccccn2)nn1)Nc1ccc(F)c(F)c1 | – | – | – | – | – | – | – | –
Cc1c(OC(C)C(=O)NCc2ccncc2)ccc2c3c(c(=O)oc12)CCCC3 (stereo not drawn) | – | – | – | – | – | – | · | ·
CC(=O)Nc1ccc(Nc2nnc(-c3ccc(C)c(S(N)(=O)=O)c3)c3ccccc23)cc1 | – | – | – | – | – | – | – | –
O=C(CSc1ccc(-c2ccccn2)nn1)Nc1ccc(F)cc1F | – | – | – | – | – | – | – | –
O=C(O)c1c(N2CCCCC2)ccc([N+](=O)[O-])c1N1CCCCC1 | – | – | – | – | – | 53 | – | –
O=C(Cn1cc(COc2ccc(Cl)c(Cl)c2)nn1)NS(=O)(=O)c1ccccc1C(F)(F)F | · | · | – | – | · | · | · | ·
CCCNC(=O)CSc1nnc(-c2ccc(F)cc2)o1 | – | – | – | – | – | – | – | –
CCOC(=O)c1c(C)[nH]c(C)c1S(=O)(=O)N(C)CC(=O)Nc1cc(C)ccc1OC | – | – | – | – | – | – | · | ·
O=C(NC1CCCCC1)C(c1ccncc1)N(C(=O)c1csnn1)c1ccccc1F (stereo not drawn) | – | – | – | – | – | 65 | – | –
CC12CCCC[C@@H]1CCC1C2CCC2(C)C1CC[C@@]2(O)CNCCO (stereo partly drawn) | – | – | – | – | – | – | – | –
COc1ccccc1NC(=O)CSc1ccc(-c2ccccn2)nn1 | – | – | – | – | – | – | – | –
Cc1ccc(C(=O)NC(=O)CSc2ncccc2C(=O)O)cc1 | – | – | – | – | – | – | · | ·
Cc1ccc(NC(=O)c2ccc(C(=O)c3ccccc3)cc2)nc1 | – | – | – | – | – | 63 | – | –
COc1cc(C(=O)N2CCN(C(=O)c3cc(-c4ccccc4)n[nH]3)CC2)cc(OC)c1OC | – | – | – | – | – | 63 | – | –
Cc1ccc(-c2nnc(Nc3ccc4c(c3)OCO4)c3ccccc23)cc1S(N)(=O)=O | · | – | – | – | – | – | – | –
CCCN1C(=O)C(=O)c2cc(C)ccc21 | – | – | – | – | – | – | · | ·
